The record followed here is ChEMBL document CHEMBL2346587, “Design, synthesis, and evaluation of a water-soluble antofine analogue with high antiproliferative and antitumor activity” (Bioorg Med Chem, 2013).

Structures are written as SMILES. Values after ≈ are worked out from the molar mass of the structure shown.

For data set [1], the system named is SK-HEP1. Nature of the data set: Cytotoxicity against human SKHEP1 cells after 72 hrs by SRB assay. The format is functional, cell-based. The following applies: SK-HEP1, 72 h. In a few lines:
(§1)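 SRB growth assay: 5 × 10^3 cells/well exposed to a concentration series for 72 h; fixed in 10% TCA 30 min at 4 °C, stained with 0.4% SRB in 1% acetic acid 30 min, dye dissolved in 10 mM Tris pH 10.0, absorbance at 515 nm. Viability relative to vehicle control; IC50 by non-linear regression; at least three experiments. A549-Pa is a paclitaxel-resistant A549 subline.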
Background: The SRB assay estimates cell density from bound dye.

For data set [2], the system named is SNU-638. The data set can be described thus: Cytotoxicity against human SNU638 cells after 72 hrs by SRB assay. The format is functional, cell-based. The following applies: SNU-638, 72 h. In outline:
as §1

The test system of data set [3] is HCT-15. Nature of the data set: Cytotoxicity against human HCT15 cells after 72 hrs by SRB assay. The format is functional, cell-based. The following applies: HCT-15, 72 h. In a few lines:
as §1

Data set [4] has as its system A549. Nature of the data set: Cytotoxicity against human paclitaxel-resistant A549 cells after 72 hrs by SRB assay. The format is functional, cell-based. The following applies: A549, 72 h. In a few lines: as §1
For data set [5], the system named is A549. The data set can be described thus: Cytotoxicity against human A549 cells after 72 hrs by SRB assay. The format is functional, cell-based. The following applies: A549, 72 h. In outline:
as §1

Data set [6] has as its system HCT-116. Nature of the data set: Cytotoxicity against human HCT116 cells after 72 hrs by SRB assay. The format is functional, cell-based. The following applies: HCT-116, 72 h. In outline: as §1
Data set [7] can be described thus: Thermodynamic solubility of the compound in 1:1 mixture of phosphate buffer:ethanol. The format is physicochemical.
The nature of data set [8]: Thermodynamic solubility of the compound in phosphate buffer at pH 7.4. The format is physicochemical. The following applies: read-out: Therm_solubility.
The target in data set [9] is ATP-dependent translocase ABCB1 (Homo sapiens, UniProt P08183). The data set can be described thus: Inhibition of P-gp activity in human paclitaxel-resistant A549 cells assessed as rhodamine 123 accumulation at 10 nM after 72 hrs by FACS analysis (reference value: 14.4 %). The format is cell-based. On the set-up: scale not given: the % may be the effect or the level left. The following applies: a549, 72 h, 0.01 µM. In outline: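 Paclitaxel-resistant A549-Pa cells seeded at 1 × 10^5 cells/dish, pretreated with compound for 72 h, then loaded with rhodamine-123 in culture medium at 37 °C, 5% CO2, in the dark for 90 min. Cells were trypsinized, washed twice in ice-cold PBS, and analysed immediately by flow cytometry (488 nm laser; green fluorescence through a 530 nm band-pass filter).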
Chain of ATP-dependent translocase ABCB1 (P08183 whole entry): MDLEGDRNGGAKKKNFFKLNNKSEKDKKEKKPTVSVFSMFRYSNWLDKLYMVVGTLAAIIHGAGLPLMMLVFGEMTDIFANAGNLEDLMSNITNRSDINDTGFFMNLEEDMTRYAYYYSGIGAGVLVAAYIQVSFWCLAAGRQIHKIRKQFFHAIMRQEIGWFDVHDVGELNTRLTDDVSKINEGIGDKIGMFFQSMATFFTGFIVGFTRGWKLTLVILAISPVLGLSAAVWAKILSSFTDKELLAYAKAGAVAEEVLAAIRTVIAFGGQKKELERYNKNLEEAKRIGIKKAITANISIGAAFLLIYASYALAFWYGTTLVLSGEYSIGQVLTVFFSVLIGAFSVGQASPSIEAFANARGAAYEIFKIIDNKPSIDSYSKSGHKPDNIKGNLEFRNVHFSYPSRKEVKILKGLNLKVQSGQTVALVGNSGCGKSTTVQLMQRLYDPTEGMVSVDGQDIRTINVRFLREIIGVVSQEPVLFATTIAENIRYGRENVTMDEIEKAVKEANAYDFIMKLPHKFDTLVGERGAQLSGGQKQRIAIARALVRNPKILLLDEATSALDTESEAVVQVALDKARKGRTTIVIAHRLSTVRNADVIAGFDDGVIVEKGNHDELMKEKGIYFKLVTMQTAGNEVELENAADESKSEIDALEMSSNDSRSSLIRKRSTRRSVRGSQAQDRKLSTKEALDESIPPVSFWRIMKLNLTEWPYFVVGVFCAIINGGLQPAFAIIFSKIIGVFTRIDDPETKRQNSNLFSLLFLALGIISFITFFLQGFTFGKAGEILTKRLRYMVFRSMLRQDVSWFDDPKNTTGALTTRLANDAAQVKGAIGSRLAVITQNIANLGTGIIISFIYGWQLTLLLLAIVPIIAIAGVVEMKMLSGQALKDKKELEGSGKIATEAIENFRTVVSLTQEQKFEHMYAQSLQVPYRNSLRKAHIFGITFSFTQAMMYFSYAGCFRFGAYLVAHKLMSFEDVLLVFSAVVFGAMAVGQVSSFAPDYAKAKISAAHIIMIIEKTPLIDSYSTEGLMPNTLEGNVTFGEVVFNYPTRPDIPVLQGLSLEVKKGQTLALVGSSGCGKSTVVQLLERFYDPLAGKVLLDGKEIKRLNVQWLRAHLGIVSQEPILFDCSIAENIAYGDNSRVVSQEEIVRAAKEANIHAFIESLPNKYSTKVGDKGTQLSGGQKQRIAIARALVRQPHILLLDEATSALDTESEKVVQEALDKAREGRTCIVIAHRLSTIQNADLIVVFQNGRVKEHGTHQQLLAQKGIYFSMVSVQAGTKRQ

For the molecule `COc1ccc2c3c(c4cc(OC)c(OC)cc4c2c1)CC1CCCN1C3` (racemic) [(+/-)-ANTOFINE], the IC50 in [1] is 0.016 µM; in data set [2], 0.021 µM; in data set [3] it was 0.025 µM; in data set [4], 0.022 µM; in data set [5] it was 0.02 µM; in [6] it was 0.011 µM.
For `COc1ccc2c3c(c4cc(OC)c(OC)cc4c2c1)C[C@]1(CO)CCCN1C3`, the IC50 was 0.54 µM in data set [1]; 1.49 µM in [2]; 1.42 µM in [3]; 3.66 µM in data set [4]; 2.27 µM in [5]; 0.8 µM in data set [6].
In the case of `COc1ccc2c3c(c4cc(OC)c(OC)cc4c2c1)CC1(C(=O)O)CCCN1C3` (racemic), the IC50 in [1], in data set [2], in data set [3], in data set [4], in [5] and in data set [6] was over 1 µM in each case.
For `COc1ccc2c3c(c4cc(OC)c(OC)cc4c2c1)CC1(CO)CCCN1C3` (racemic), the IC50 was determined as 0.1 µM in data set [1]; 0.092 µM in data set [2]; 0.179 µM in data set [3]; 0.204 µM in [4]; 0.167 µM in data set [5]; 0.053 µM in data set [6]. Also, the solubility thermodynamic in [7] (1:1 mixture of phosphate buffer:ethanol, read-out: Therm_solubility) came out at 1390 µg/mL (≈ 3540 µM); in data set [8] it was 656 µg/mL (≈ 1670 µM).
Consider `COc1ccc2c3c(c4cc(OC)c(OC)cc4c2c1)C[C@H]1CCCN1C3` [(-)-ANTOFINE], for which the IC50 in data set [1] is 0.008 µM; in data set [2], 0.01 µM; in data set [3], 0.013 µM; in data set [4], 0.018 µM; in data set [5], 0.011 µM; in [6], 0.008 µM. Also, the Therm_solubility in data set [7] (buffer) is 47 µg/mL. For the same molecule, the solubility thermodynamic in data set [8] was under 1 µg/mL. In data set [9], the Activity was 37.9%.
Consider `COC(=O)C12CCCN1Cc1c(c3cc(OC)c(OC)cc3c3cc(OC)ccc13)C2` (racemic), for which the IC50 in data set [1], in data set [2], in data set [3], in [4], in data set [5] and in data set [6] was over 1 µM throughout.

As a reminder, the IC50 is the concentration needed to halve the response being measured.
